Laboratory results as given in ChEMBL document CHEMBL1129943, “5-aminocoumarans: dual inhibitors of lipid peroxidation and dopamine release with protective effects against central nervous system trauma and ischemia” (J Med Chem, 1997).

What was measured:
Type in all cases: functional
Mus musculus [1] = species: Mus musculus; test: Percentage increase of locomotor activity in mice
Mus musculus [2] = test: Locomotor activity was measured in mice after 1 hour administration of methamphetamine; design: unit not given here
Mus musculus [3] = species: Mus musculus; test: Peroral dose required to reduce by 50% the score of excitatory behavior induced by intrathecal injection of ferrous chloride in mice; settings: central, read-out: ID50 (the source's name)
How it was run: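 Male Slc:ICR mice, 5 weeks old, 10 per dose. Compound given orally 30 min before intrathecal 5 μL of 50 mM FeCl2 in saline (between L6 and S1). Vehicle was water, or 0.5% gum arabic suspension. Behaviour scored 0–5 (biting to death) from 15 min to 1 h. ID50 from three or four doses, relative to vehicle score.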

Rattus norvegicus [4] = species: Rattus norvegicus; test: Inhibition of lipid peroxidation by rat liver microsomes; design: concentration or dose not given beside the values; settings: dose or concentration not given here
How it was run: (§1)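 Rat liver microsomes (S-9), 0.3 mg protein in 40 mM Tris-malate pH 7.4. Peroxidation started with a 1:1 mix of FeCl2 (0.25 mM) and NADPH (3 mM), then 1 h at 37 °C. Compound in DMSO added before incubation, tested up to 1 μM final. Thiobarbituric acid method read-out. Activity relative to DMSO vehicle; IC50 from four concentrations by nonlinear regression, otherwise % inhibition at 1 μM.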

Rattus norvegicus [5] = species: Rattus norvegicus; test: Concentration required to reduce by 50% the amount of lipid peroxide formed in rat liver microsomes; how it was run: as §1

Q: How did the Increase (Mus musculus [1]) turn out when `Cc1c(C)c2c(c(C)c1N)CC(C)(CCN1CCCCC1)O2` (stereo unspecified) was run?
A: 206.5%

Q: And the Locomotor activity (Mus musculus [2])?
A: <3549

Q: What about the ED50 (Mus musculus [3]) of the same compound?
A: 18.4 mg/kg

Q: And the inhibition (Rattus norvegicus [4])?
A: 8%

Q: What does the source list for `Cc1c(C)c2c(c(C)c1N)CC(C)(CN1CCN(C)CC1)O2` (stereo unspecified)?
A: Increase (Mus musculus [1]): 181.1%; Locomotor activity (Mus musculus [2]): 3154; ED50 (Mus musculus [3]): 25.3 mg/kg; inhibition (Rattus norvegicus [4]): 10%

Q: `Cc1c(C)c2c(c(C)c1N)CC(C)(CNc1ccccc1)O2` (stereo unspecified) was tested. Which Increase (Mus musculus [1]) did it give?
A: 70.4%

Q: And the Locomotor activity (Mus musculus [2])?
A: 1812

Q: And the IC50 (Rattus norvegicus [5])?
A: 260 nM

Q: What about the ED50 (Mus musculus [3]) of the same compound?
A: 15.7 mg/kg

Q: For `Cc1c(C)c2c(c(C)c1N)CC(C)(CSc1ccccc1)O2` (stereo unspecified), which Increase (Mus musculus [1]) is on record?
A: 24.7%

Q: What about the Locomotor activity (Mus musculus [2]) of the same compound?
A: <1098

Q: What about the IC50 (Rattus norvegicus [5]) of the same compound?
A: 270 nM

Q: What about the ED50 (Mus musculus [3]) of the same compound?
A: 24.7 mg/kg

Q: Which Increase (Mus musculus [1]) does the source give for `Cc1c(C)c2c(c(C)c1N)CC(C)(CN1CCN(C(c3ccccc3)c3ccccc3)CC1)O2` (stereo unspecified) here?
A: 62.8%

Q: And the Locomotor activity (Mus musculus [2])?
A: 1664

Q: And the IC50 (Rattus norvegicus [5])?
A: 70 nM

Q: What about the ED50 (Mus musculus [3]) of the same compound?
A: > 50 mg/kg

Q: Which Increase (Mus musculus [1]) does the source give for `Cc1c(C)c2c(c(C)c1N)CC(C)(CSCc1ccccc1)O2` (stereo unspecified) here?
A: 33.6%

Q: What about the Locomotor activity (Mus musculus [2]) of the same compound?
A: 1099

Q: What about the IC50 (Rattus norvegicus [5]) of the same compound?
A: 260 nM

Q: What about the ED50 (Mus musculus [3]) of the same compound?
A: 32 mg/kg

Q: `Cc1c(C)c2c(c(C)c1N)C(c1ccc(F)cc1)C(C)(C)O2` (stereo unspecified) was tested. Which Increase (Mus musculus [1]) did it give?
A: 181.3%

Q: And the Locomotor activity (Mus musculus [2])?
A: 2156

Q: What about the IC50 (Rattus norvegicus [5]) of the same compound?
A: 280 nM

Q: What about the ED50 (Mus musculus [3]) of the same compound?
A: 26.7 mg/kg

Q: With `Cc1c(C)c2c(c(C)c1N)CC(C)(CCN(C)C)O2` (stereo unspecified) as the compound, how does the Increase (Mus musculus [1]) read?
A: 115.2%

Q: And the Locomotor activity (Mus musculus [2])?
A: 2129

Q: What about the ED50 (Mus musculus [3]) of the same compound?
A: 19 mg/kg

Q: What about the inhibition (Rattus norvegicus [4]) of the same compound?
A: 4%

Q: Which results are given for `Cc1c(C)c2c(c(C)c1N)CC(C)(CNCc1ccccc1)O2` (stereo unspecified)?
A: Increase (Mus musculus [1]): 46.1%; Locomotor activity (Mus musculus [2]): 1340; IC50 (Rattus norvegicus [5]): 290 nM; ED50 (Mus musculus [3]): 9.1 mg/kg

Q: With `Cc1c(C)c2c(c(C)c1N)C(c1ccccc1)C(C)(C)O2` (stereo unspecified) as the compound, how does the Increase (Mus musculus [1]) read?
A: 77.3%

Q: And the Locomotor activity (Mus musculus [2])?
A: 1845

Q: And the IC50 (Rattus norvegicus [5])?
A: 290 nM

Q: What about the ED50 (Mus musculus [3]) of the same compound?
A: 24.8 mg/kg

Q: `Cc1c(C)c2c(c(C)c1N)CC(C)(CN1CCC(c3ccccc3)CC1)O2` (stereo unspecified) was tested. Which Increase (Mus musculus [1]) did it give?
A: 1.8%

Q: And the Locomotor activity (Mus musculus [2])?
A: <482

Q: What about the IC50 (Rattus norvegicus [5]) of the same compound?
A: 70 nM

Q: What about the ED50 (Mus musculus [3]) of the same compound?
A: 10.4 mg/kg

Q: Which results are given for `CNc1c(C)c(C)c2c(c1C)CC(C)(C)O2`?
A: Increase (Mus musculus [1]): 84.7%; Locomotor activity (Mus musculus [2]): 1229; ED50 (Mus musculus [3]): 16.6 mg/kg; inhibition (Rattus norvegicus [4]): 18%

Q: With `Cc1c(C)c2c(c(C)c1N)CC(C)(CCc1ccc(F)cc1)O2` (stereo unspecified) as the compound, how does the Increase (Mus musculus [1]) read?
A: 80.1%

Q: And the Locomotor activity (Mus musculus [2])?
A: 1185

Q: And the IC50 (Rattus norvegicus [5])?
A: 80 nM

Q: And the ED50 (Mus musculus [3])?
A: 11.5 mg/kg

Q: `Cc1c(C)c2c(c(C)c1N)CC(C)(CSc1ccncc1)O2` (stereo unspecified) was tested. Which Increase (Mus musculus [1]) did it give?
A: 10.2%

Q: What about the Locomotor activity (Mus musculus [2]) of the same compound?
A: <892

Q: And the IC50 (Rattus norvegicus [5])?
A: 630 nM

Q: And the ED50 (Mus musculus [3])?
A: 19.9 mg/kg
